mIAP activ: activators of mouse IAP, primary screen, biochemical, luminescence, uHTS | muIAP, CDP-Star luminescence, 30 min; stronger effect = higher value; 1 = vehicle-only enzyme signal, 0 = enzyme-free wells | 330,000 tested, 0.24% active | activation factor at 10 µM;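 active = activation factor of at least 2 at 20 µM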
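System: Mouse IAP enzyme | Also added: CDP-Star substrate | Dosing: Compounds dispensed in DMSO | Schedule: 30 min enzyme-substrate-compound incubation at room temperature | Technique: Chemiluminescence readout | Control set: DMSO-only wells and no-enzyme negative control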
hIAP block: human IAP inhibitors, primary screen, biochemical, luminescence, uHTS | purified IAP, CDP-Star luminescence, 30 min | Intestinal-type alkaline phosphatase (Homo sapiens), P09923 | AID 2544, 2010 | 330,000 tested, 0.12% active | inhibition, % at 10 µM;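 active = inhibition reaching a set limit with compound at 10 µM in the primary screen, cut at about 35% in these data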;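 note: plate controls were DMSO wells with enzyme for no effect and no-enzyme buffer wells for full effect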
Target sequence (P09923 whole entry, looked up): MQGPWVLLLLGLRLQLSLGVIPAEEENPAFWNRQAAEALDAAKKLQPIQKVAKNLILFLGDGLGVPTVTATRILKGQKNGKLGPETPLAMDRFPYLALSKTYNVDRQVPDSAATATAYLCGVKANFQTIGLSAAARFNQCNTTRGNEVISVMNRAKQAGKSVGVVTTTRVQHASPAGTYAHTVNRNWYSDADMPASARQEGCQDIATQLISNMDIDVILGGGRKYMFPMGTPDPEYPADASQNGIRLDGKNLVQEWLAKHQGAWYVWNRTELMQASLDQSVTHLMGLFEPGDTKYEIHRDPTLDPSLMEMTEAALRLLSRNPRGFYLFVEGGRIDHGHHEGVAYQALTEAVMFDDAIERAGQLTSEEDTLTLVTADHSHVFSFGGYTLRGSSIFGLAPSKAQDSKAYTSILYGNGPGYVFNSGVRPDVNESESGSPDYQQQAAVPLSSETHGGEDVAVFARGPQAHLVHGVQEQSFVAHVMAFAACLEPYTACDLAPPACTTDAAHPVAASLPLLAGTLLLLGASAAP
hIAP act: human IAP activators, primary screen, biochemical, luminescence, uHTS | 330,000 tested, 0.16% active | activation factor at 10 µM | purified human IAP, CDP-Star luminescence, 30 min; stronger effect = higher value; 1 = vehicle-only enzyme, 0 = enzyme-free background;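 active = activation factor of the enzyme at least 2-fold when tested at 20 µM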
bIAP act: bovine intestinal alkaline phosphatase activators, primary screen, biochemical, bovine IAP, CDP-star luminescence | purified bovine IAP, 30 min; stronger effect = higher value; fold of DMSO-control signal, blank-subtracted | AID 1016, 2008 | 200,000 tested, 0.17% active | alkaline phosphatase, intestinal [Bos taurus] | activation factor at 20 µM;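 active = activation factor of 2 or more at 20 µM, a signal rise over negative controls twice the positive control's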
bIAP inh: bovine intestinal alkaline phosphatase inhibitors, primary screen, selectivity assay for TNAP inhibitor project, biochemical, bovine IAP, CDP-star luminescence. alkaline phosphatase, intestinal [Bos taurus]. purified bovine IAP, 30 min. inhibition, % at 20 µM. 190,000 tested, under 10 active;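 active = over 50% inhibition of intestinal alkaline phosphatase at 20 µM in the single-dose screen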
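System: purified bovine intestinal alkaline phosphatase (IAP) enzyme; Input: IAP diluted 1/65,000,000 in the well; Measured by: CDP-star luminescence signal; Compound dosing: 20 µM single dose; Incubation: 30 min reaction at room temperature.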
mIAP block: inhibitors of mouse IAP, primary screen, biochemical, luminescence, uHTS; inhibition, % at 10 µM; intestinal alkaline phosphatase [Mus musculus]; purified mouse IAP, CDP-Star luminescence, 30 min; AID 2806, 2010; 330,000 tested, 0.2% active;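 active = inhibition of at least 40% at 10 µM in the primary screen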;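 note: plate controls were DMSO with enzyme for no effect and no enzyme wells for full effect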
mIAP inh confirm: inhibitors of mouse IAP, confirmation, biochemical, luminescence, single concentration | shares compounds with mIAP block | purified mouse IAP, CDP-Star luminescence, 30 min | inhibition, % at 10 µM | 11,000 tested, 4.7% active | AID 434971, 2010;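 active = inhibition of at least 40% at 10 µM in either of the two replicates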;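 note: plate controls were DMSO wells with enzyme for no effect and buffer wells lacking enzyme for full effect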
Starred values were filed as active, the others as inactive; i = inactive; / = no result shown. This is a sample that favours compounds with a hit; in the whole collection about 0.79% have one here.

SMILES	mIAP activ	hIAP block	hIAP act	bIAP act	bIAP inh	mIAP block	mIAP inh confirm
CCc1cc(=O)[nH]c(-n2[nH]c(-c3ccccc3)cc2=O)n1	0.691	-94.4	1.94	1.4	-41.8	30.9	/
CCn1c(C)nc2cc(C(=O)NNC(=S)Nc3ccc(Cl)cc3)ccc21	0.987	-92.9	1.93	/	/	1.3	/
NC(=O)c1cccc(CS(=O)(=O)c2ccc(Cl)cc2)c1	1.12	-1.8	1.02	/	/	-12.2	/
CCOP(=O)(OCC)C(NC(=O)Nc1ccc(C)c(Cl)c1)c1ccccc1 (stereo unspecified)	3.37*	8.4	0.916	1.1	-5.5	-237.1	-158.7
CCOC(=O)CSc1c(-c2ccc(Cl)cc2)[nH]c2ccccc12	0.97	-3.7	1.04	0.9	8.3	3.0	/
CC(=O)NNC(=S)Nc1cc(S(=O)(=O)N(C)C)ccc1C	0.94	-81.9	1.82	1	1.9	6.0	/
Cc1nn(Cc2c(Cl)cccc2Cl)c(C)c1NC(=O)c1cn(-c2ccccc2)nc1-c1ccccc1	2.46*	-10.7	1.11	1.3	-27.1	-146.5	-73.8
Cc1ccc2[nH]c3c(NCc4ccccc4)ncnc3c2c1	3.04*	-50.8	1.51	/	/	-204.3	-148.9
CC(C)(C)OC(=O)NCCCC[C@@H](C(=O)NCCCCCCCCCCC(=O)N1CCN(C(=O)OC(C)(C)C)CC1)n1cc(CCO)nn1	1.22	17.3	0.827	/	/	-22.3	/
C#CCOCCOCCOCCNc1nc(N2CCOCC2)nc(N2CCN(C(=O)CCCCCCCCCCNC(=O)[C@H]([C@@H](C)CC)n3cc(CCCCN=C(N)N)nn3)CC2)n1	2.54*	-7.9	1.08	/	/	-154.0	-136.7
Cc1nonc1C(=O)N/N=C/c1ccc([N+](=O)[O-])o1	0.527	-17.3	1.17	1.3	-27.5	47.3*	59.7*
O=C(c1ccc(F)cc1Cl)N(Cc1ccco1)C1CCS(=O)(=O)C1 (stereo unspecified)	0.918	14.0	0.86	/	/	8.2	/
CCCn1c(=O)n(C)c(=O)c2c(SCC(=O)Nc3cc(C)on3)nc(C(C)(C)C)nc21	0.931	7.4	0.925	/	/	6.9	/
CCc1nnc(NC(=O)CSc2sc3c(O)cc(=O)[nH]c3c2C#N)s1	0.556	1.1	0.989	/	/	44.4*	64.7*
Cc1ccc(C)c(CN2CCC(CNC(=O)Nc3ccc(Cl)cc3)CC2)c1	2.71*	-34.2	1.34	/	/	-171.5	-122.8
CC1(C)C([N+](=O)[O-])C(c2ccc(Cl)cc2)NC(c2ccc(Cl)cc2)C1[N+](=O)[O-] (stereo unspecified)	0.857	6.4	0.936	0.8	24.4	14.3	/
COc1ccc(C2CC(c3ccccc3F)=NN2c2ccc(S(N)(=O)=O)cc2)cc1 (stereo unspecified)	2.13*	/	/	/	/	-113.5	-113.3
CCc1ccc(C(=O)COC(=O)c2cc([N+](=O)[O-])ccc2N2CCOCC2)cc1	0.866	0.5	0.995	/	/	13.4	/
C#CCOCCOCCOCCNc1nc(N2CCN(C(=O)CCCCCCCCCCNC(=O)[C@H](CCCN=C(N)N)n3cc(C[C@@H](C)CC)nn3)CC2)nc(N2CCN(C(=O)CCCCCCCCCCNC(=O)[C@@H]([C@H](C)CC)n3cc(CCCCCN)nn3)CC2)n1	5.63*	-50.0	1.5	/	/	-463.1	i
Oc1ccc(-c2csc(-c3ccccc3)n2)cc1O	0.839	10.5	0.895	0.9	8.3	16.1	/
O=C(NCc1ccc2c(c1)OCO2)Nc1cccc(Cl)c1	1.92	-10.5	1.1	/	/	-91.8	/
O=C(CCl)Nc1cc(S(=O)(=O)N2CCCCCC2)ccc1Cl	0.937	-10.2	1.1	1.1	-6.5	6.3	/
Cc1oc(-c2ccc(Cl)cc2)nc1CN1CCC(C(=O)NCCCN2CCCC(C)C2)CC1 (stereo unspecified)	1.11	-52.7	1.53	/	/	-11.2	/
O=S1OCCN1c1ccccc1 (stereo unspecified)	0.973	-10.7	1.11	/	/	2.7	/
COc1ccc(OC)c(CN2CCC(CNC(=O)Nc3cccc(Cl)c3)CC2)c1	1.96	-40.6	1.41	1.5	-54.7	-96.4	/
SMILES	mIAP activ	hIAP block	hIAP act	bIAP act	bIAP inh	mIAP block	mIAP inh confirm
O=c1c(O[C@H]2O[C@@H](CO)[C@H](O)[C@@H](O)[C@@H]2O)c(-c2ccc(O)cc2)oc2cc(O)cc(O)c12	1.03	2.1	0.979	/	/	-2.8	/
CCCCNC(=O)Oc1c(Br)cc2sc(=O)oc2c1Br	0.218	-12.2	1.12	/	/	78.2*	81.1*
COc1ccc(N2C(=NC(=O)CC3CCCCC3)SC3CS(=O)(=O)CC32)cc1 (stereo unspecified)	1.08	-2.3	1.02	/	/	-7.8	/
CCOc1cc(/C=C2\SC(=S)N(Nc3ccccc3)C2=O)ccc1O	0.564	-12.5	1.12	0.9	5.9	43.6*	47.2*
COc1cc(CNc2ncnc3c2[nH]c2ccc(C)cc23)cc(OC)c1	3.12*	-69.0	1.69	/	/	-211.6	-197.0
COc1ccc(Cl)cc1NS(=O)(=O)c1cn(C)nc1C	0.952	29.9	0.701	/	/	4.8	/
Cc1cc(O)c2c(c1O)C(=O)[C@]13C(=C2O)C(=O)[C@@H]2[C@@H](O)[C@H]1[C@@H]1[C@H](O)[C@H]3C(=O)C3=C(O)c4c(O)cc(C)c(O)c4C(=O)[C@]312	0.532	4.7	0.953	/	/	46.8*	41.1*
CCN1/C(=C/C=C/c2oc3ccc(-c4ccccc4)cc3[n+]2CC)Oc2ccc(-c3ccccc3)cc21	0.351	-35.6	1.36	1.6	-55.9	64.9*	49.8*
Cc1cc(C)cc(NC(=O)NCc2c(-c3ccccc3)noc2C)c1	4.7*	-3.7	1.04	/	/	-369.9	-173.2
COc1ccccc1CN1CC(C(=O)N2CCC(OC)CC2)CCC1=O (stereo unspecified)	0.989	7.4	0.926	/	/	1.1	/
COc1ccc(NC(=O)Nc2ccc3c(c2)C(=O)N([C@H](C)CO)C[C@H](C)[C@@H](CN(C)S(=O)(=O)c2ccc(F)cc2)O3)cc1	2.85*	4.3	0.957	/	/	-185.1	-101.3
O=c1oc2cc(O)ccc2s1	0.524	-11.1	1.11	/	/	47.6*	71.5*
O=C(NNC(=S)NC(=O)c1cccs1)c1ccc(O)cc1	0.405	-61.8	1.62	/	/	59.5*	63.9*
Oc1cccc(/C=N/Nc2nn3cnnc3c3ccccc23)c1	1.05	5.7	0.943	/	/	-4.9	/
Cc1ccsc1/C=C/C1=Cc2c(sc(NC(=O)CSc3n[nH]c(N)n3)c2C#N)C(C)(C)C1	0.553	12.6	0.874	0.8	16.9	44.7*	63.6*
Cc1ccc(SCCNC(=S)Nc2cc(C)ccc2C)cc1	1.54	-2.6	1.03	0.4	/	-54.3	/
O=C(Nc1ccc2c(c1)N(Cc1ccccc1)C(=O)c1ccccc1S2)NC1CC1	2.74*	6.6	0.934	1.5	-48.7	-174.4	-144.9
CC1CCN(C(=O)CSc2nnc(CNC(=O)c3ccc(F)cc3)o2)CC1	0.981	4.4	0.956	/	/	1.9	/
O=C(Nc1cccc(Cl)c1)NC1CC2CCC1C2 (stereo unspecified)	3.2*	-10.6	1.11	/	/	-219.7	-163.6
O=C1/C(=C\c2ccco2)SC(=S)N1C1CCS(=O)(=O)C1 (stereo unspecified)	0.364	-0.5	1	/	/	63.6*	70.9*
Cc1ccc(S(=O)(=O)N2CCN(C(=O)CC(C)n3nc(C)c(Cl)c3C)CC2)cc1 (stereo unspecified)	1.06	-20.2	1.2	/	/	-5.9	/

Bioassay records as filed in PubChem.
